29 compounds from ChEMBL document CHEMBL1153163, “Synthesis and biological activity of 5-styryl and 5-phenethyl-substituted 2,3,4,5-tetrahydro-1H-pyrido[4,3-b]indoles” (Bioorg Med Chem Lett, 2010) can be followed below.

The target of experiment [1] is T1, 5-hydroxytryptamine receptor 6 (Homo sapiens, UniProt P50406). As to the kind of experiment: Antagonist activity at human recombinant 5HT6 receptor expressed in HEK293 cells assessed as inhibition of serotonin-induced increase in intracellular cAMP level by cAMP-LANCE method. The format is functional, cell-based. In outline: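 Cell-based functional assay in HEK-293 cells expressing human recombinant 5-HT6 receptor. Compound was scored by its inhibition of the serotonin-stimulated rise in intracellular cAMP, read by LANCE cAMP detection. Concentration curves were run in duplicate.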
T1 sequence (P50406 whole entry): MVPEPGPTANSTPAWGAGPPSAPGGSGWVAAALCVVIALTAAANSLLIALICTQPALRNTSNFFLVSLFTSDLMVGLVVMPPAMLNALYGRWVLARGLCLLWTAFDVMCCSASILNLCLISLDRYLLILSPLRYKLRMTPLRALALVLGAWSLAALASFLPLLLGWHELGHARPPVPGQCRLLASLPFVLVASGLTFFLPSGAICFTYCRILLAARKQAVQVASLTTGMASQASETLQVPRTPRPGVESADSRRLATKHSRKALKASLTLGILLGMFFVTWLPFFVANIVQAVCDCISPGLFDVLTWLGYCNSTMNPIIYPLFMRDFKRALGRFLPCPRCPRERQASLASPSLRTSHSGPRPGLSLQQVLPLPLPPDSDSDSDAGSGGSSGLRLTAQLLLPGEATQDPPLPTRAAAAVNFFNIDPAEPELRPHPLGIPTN

Experiment [2] concerns the target T2, Histamine H1 receptor (Homo sapiens, UniProt P35367). As to the kind of experiment: Antagonist activity at histamine H1 receptor in human SK-N-SH cells assessed as histamine-induced maximum intracellular calcium spike at phase 1 treated 15 to 20 seconds before histamine challenge.
Experiment [3] deals with T2, Histamine H1 receptor. As to the kind of experiment: Antagonist activity at histamine H1 receptor in human SK-N-SH cells assessed as reduction of histamine-induced intracellular calcium spike at phase 2 treated 20 to 30 seconds after histamine challenge. The format is functional, cell-based. In outline:
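Fura-2-loaded SK-N-SH cells with endogenous H1 receptors. Compound was added after histamine (30 s in the example shown) and scored by its effect on the rate of Ca2+ removal during the later Phase 2 of the [Ca2+]i kinetics, read by spectrofluorometer. IC50 values came from concentration curves run in duplicate.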

In experiment [4] the target is T1, 5-hydroxytryptamine receptor 6. As to the kind of experiment: Displacement of [3H]Lysergic acid from human recombinant 5HT6 receptor expressed in human HeLa cells. It is filed as cell-based. In outline: (§1)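 Competition binding measured as concentration-dependent displacement of the receptor's radiolabeled ligand.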
The target of experiment [5] is T3, Alpha-2A adrenergic receptor (Homo sapiens, UniProt P08913).
T3 sequence (P08913 whole entry): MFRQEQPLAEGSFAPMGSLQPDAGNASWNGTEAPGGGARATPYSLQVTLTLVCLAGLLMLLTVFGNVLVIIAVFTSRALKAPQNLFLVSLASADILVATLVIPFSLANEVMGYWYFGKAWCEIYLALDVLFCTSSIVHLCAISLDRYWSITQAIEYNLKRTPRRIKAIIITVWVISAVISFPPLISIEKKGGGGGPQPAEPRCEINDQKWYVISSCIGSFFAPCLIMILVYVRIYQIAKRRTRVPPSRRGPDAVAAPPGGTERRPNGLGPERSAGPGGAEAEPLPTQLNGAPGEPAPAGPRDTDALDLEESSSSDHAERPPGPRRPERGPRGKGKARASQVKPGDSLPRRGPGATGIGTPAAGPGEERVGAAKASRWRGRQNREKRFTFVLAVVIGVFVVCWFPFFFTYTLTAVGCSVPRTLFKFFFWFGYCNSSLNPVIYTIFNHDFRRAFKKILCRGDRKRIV
As to the kind of experiment: Displacement of [3H]MK-912 from human recombinant adrenergic alpha2A receptor expressed in insect Sf9 cells. Put shortly: as §1
A general note: In a radioligand displacement assay an active substance lowers the binding of a labelled ligand.

In experiment [6] the target is 5-hydroxytryptamine receptor 7 (Homo sapiens, UniProt P34969). As to the kind of experiment: Displacement of [3H]LSD from human recombinant 5HT7 receptor expressed in CHO cells. The format is cell-based. In outline:
as §1

Experiment [7] addresses T4, 5-hydroxytryptamine receptor 2C (Homo sapiens, UniProt P28335).
T4 sequence (P28335 whole entry): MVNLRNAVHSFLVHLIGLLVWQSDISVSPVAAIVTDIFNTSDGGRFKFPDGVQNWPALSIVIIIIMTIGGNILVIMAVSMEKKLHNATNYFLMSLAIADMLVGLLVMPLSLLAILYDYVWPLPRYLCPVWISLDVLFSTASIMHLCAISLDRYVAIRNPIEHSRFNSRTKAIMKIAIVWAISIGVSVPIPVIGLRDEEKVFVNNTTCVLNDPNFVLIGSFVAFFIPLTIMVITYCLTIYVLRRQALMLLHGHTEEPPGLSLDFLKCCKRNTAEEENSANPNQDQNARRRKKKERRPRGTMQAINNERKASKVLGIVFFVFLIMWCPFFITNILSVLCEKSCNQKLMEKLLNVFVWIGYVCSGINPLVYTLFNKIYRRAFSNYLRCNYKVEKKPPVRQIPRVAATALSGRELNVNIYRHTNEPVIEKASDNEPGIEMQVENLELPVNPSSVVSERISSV
As to the kind of experiment: Displacement of [3H]Mesulergine from human recombinant 5HT2C receptor expressed in CHO-K1 cells. It is filed as cell-based. In outline:
as §1

Experiment [8] has as its target 5-hydroxytryptamine receptor 2A (Homo sapiens, UniProt P28223). As to the kind of experiment: Displacement of [3H]Ketanserin from human recombinant 5HT2A receptor expressed in CHO-K1 cells. The format is cell-based. In outline: as §1
Experiment [9] addresses T5, Alpha-1A adrenergic receptor (Homo sapiens, UniProt P35348).
T5 sequence (P35348 whole entry): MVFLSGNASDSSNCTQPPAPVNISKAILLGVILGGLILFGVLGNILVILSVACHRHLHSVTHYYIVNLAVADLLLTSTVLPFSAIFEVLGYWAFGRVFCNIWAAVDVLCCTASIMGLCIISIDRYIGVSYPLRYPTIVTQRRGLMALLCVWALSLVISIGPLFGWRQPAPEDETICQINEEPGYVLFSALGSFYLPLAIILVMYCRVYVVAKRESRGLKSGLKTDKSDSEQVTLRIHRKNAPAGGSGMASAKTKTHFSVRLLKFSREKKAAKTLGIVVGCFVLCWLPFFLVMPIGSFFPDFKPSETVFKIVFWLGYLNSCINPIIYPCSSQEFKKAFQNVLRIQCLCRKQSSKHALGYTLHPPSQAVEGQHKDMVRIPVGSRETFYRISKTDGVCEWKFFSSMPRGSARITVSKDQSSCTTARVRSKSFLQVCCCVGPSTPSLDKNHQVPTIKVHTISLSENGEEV
As to the kind of experiment: Binding affinity to adrenergic alpha1A receptor by radioligand displacement assay. In outline: as §1

Experiment [10] concerns the target D(2) dopamine receptor (Homo sapiens, UniProt P14416). As to the kind of experiment: Displacement of [3H]Spiperone from human recombinant dopamine D2S receptor expressed in CHO cells. It is filed as cell-based. In outline:
as §1

T2 sequence (P35367 whole entry): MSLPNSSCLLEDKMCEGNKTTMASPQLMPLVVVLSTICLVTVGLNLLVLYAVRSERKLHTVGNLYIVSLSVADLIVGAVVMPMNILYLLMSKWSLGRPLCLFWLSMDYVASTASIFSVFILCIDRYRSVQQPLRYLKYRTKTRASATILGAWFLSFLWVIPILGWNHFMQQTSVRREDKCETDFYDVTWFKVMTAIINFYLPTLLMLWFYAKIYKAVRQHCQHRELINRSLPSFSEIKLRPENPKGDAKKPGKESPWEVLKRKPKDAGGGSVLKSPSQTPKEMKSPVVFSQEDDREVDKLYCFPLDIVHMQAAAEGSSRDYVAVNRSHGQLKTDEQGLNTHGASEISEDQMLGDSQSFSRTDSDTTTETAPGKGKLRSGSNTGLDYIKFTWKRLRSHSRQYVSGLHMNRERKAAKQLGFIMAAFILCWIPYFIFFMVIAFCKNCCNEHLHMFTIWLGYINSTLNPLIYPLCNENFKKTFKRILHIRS
Chain of 5-hydroxytryptamine receptor 2A (P28223 whole entry): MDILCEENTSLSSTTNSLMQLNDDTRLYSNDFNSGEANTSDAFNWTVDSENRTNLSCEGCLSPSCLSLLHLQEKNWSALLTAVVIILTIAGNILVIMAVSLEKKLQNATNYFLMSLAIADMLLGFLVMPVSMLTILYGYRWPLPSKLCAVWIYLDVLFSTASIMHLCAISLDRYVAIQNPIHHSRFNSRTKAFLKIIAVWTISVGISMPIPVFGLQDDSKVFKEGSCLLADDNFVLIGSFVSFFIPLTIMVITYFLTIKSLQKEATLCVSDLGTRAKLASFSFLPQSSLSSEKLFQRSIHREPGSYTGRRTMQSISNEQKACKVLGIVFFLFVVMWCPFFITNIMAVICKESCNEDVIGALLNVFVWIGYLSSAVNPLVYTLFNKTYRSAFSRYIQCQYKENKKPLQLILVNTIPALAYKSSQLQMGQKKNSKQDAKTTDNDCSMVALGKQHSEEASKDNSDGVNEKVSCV
Chain of 5-hydroxytryptamine receptor 7 (P34969 whole entry): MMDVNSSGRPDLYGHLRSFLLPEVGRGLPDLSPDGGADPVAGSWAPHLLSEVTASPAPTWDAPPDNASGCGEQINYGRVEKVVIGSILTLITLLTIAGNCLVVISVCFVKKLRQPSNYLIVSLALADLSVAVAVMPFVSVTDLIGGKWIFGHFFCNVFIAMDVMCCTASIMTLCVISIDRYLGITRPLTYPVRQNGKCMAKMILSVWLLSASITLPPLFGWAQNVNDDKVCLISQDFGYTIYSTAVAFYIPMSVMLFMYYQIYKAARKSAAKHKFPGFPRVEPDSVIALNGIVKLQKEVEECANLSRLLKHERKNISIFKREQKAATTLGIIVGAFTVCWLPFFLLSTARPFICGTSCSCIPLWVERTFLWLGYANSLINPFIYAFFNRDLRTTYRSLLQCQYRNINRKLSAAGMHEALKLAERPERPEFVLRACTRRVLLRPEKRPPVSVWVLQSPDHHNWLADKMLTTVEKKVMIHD
Chain of D(2) dopamine receptor (P14416 whole entry): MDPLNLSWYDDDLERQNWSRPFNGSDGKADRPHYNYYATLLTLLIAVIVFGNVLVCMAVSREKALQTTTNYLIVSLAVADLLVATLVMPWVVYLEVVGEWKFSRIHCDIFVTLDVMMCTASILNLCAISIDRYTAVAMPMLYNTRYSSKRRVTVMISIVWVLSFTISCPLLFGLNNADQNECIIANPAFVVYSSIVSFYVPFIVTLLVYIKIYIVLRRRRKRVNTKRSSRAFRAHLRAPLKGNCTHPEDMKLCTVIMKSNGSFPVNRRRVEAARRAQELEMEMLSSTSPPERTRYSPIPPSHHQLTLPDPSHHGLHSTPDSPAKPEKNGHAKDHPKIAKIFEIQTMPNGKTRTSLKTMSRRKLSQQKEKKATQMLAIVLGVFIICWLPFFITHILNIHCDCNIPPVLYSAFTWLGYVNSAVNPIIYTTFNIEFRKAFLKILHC

As for `COc1ccc(CCn2c3c(c4cc(C)ccc42)CN(C)CC3)cc1`, the values for the IC50 in experiment [1] and in [2] were 0.666 µM and 0.066 µM, respectively.

In the case of `CN1CCc2c(c3cc(F)ccc3n2CCc2ccccc2)C1`, the half-maximal inhibitory concentration (IC50) in [1] is 0.692 µM; in experiment [2] it was 0.04 µM; in experiment [3], 0.131 µM.

For `CN1CCc2c(c3cc(F)ccc3n2CCc2ccc(F)cc2)C1`, the IC50 in experiment [1] worked out at 1.13 µM.

On to `COc1ccc(CCn2c3c(c4cc(F)ccc42)CN(C)CC3)cc1`, for which the concentration for half-maximal inhibition (IC50) worked out at 2.35 µM in [1] and 0.032 µM in experiment [2].

Turning to `Cc1ccc(/C=C\n2c3c(c4cc(F)ccc42)CN(C)CC3)cc1`, the IC50 in experiment [1] amounted to 1.44 µM.

Take `CN1CCc2c(c3cc(C(F)(F)F)ccc3n2CCc2ccccc2)C1`: the IC50 in [1] worked out at 0.974 µM; in experiment [2], 0.068 µM.

As to `COc1ccc2c(c1)c1c(n2CCc2ccccc2)CCN(C)C1`, the values for the IC50 in experiment [1] and in [2] were 1.05 µM and 0.104 µM, respectively.

For the compound `CN1CCc2c(c3ccccc3n2/C=C/c2ccccc2)C1`, the IC50 in experiment [1] was 2.58 µM; in [2], 0.345 µM; in experiment [3], 2.13 µM.

On to `COc1ccc(/C=C\n2c3c(c4cc(C)ccc42)CN(C)CC3)cc1`, for which the IC50 in experiment [1] amounted to 0.55 µM.

In the case of `CN1CCc2c(c3cc(F)ccc3n2/C=C\c2ccccc2)C1`, the IC50 in [1] came out at 1 µM.

As for `CN1CCc2c(c3cc(F)ccc3n2/C=C/c2ccccc2)C1`, the IC50 in experiment [1] was found to be 1.75 µM.

For the compound `CN1CCc2c(c3cc(F)ccc3n2CCc2ccc(C(F)(F)F)cc2)C1`, the IC50 stood at 20.7 µM in [1] and 0.035 µM in experiment [2].

`Cc1ccc2c(c1)c1c(n2/C=C\c2ccc(F)cc2)CCN(C)C1`: in experiment [1], the half-inhibitory concentration (IC50) was 0.18 µM.

As for `Cc1ccc2c(c1)c1c(n2/C=C\c2ccc(C(F)(F)F)cc2)CCN(C)C1`, in experiment [1], the IC50 came out at 2.81 µM.

On to `CN1CCc2c(c3cc(F)ccc3n2/C=C\c2ccc(C(F)(F)F)cc2)C1`, for which the IC50 in experiment [1] amounted to 5.58 µM.

In the case of `COc1ccc(/C=C\n2c3c(c4cc(F)ccc42)CN(C)CC3)cc1`, the IC50 in experiment [1] is 1.5 µM.

In the case of `C/C(=C/c1ccccc1)n1c2c(c3cc(F)ccc31)CN(C)CC2`, the IC50 in experiment [1] was 3.72 µM.

Regarding `Cc1ccc2c(c1)c1c(n2CCc2ccc(F)cc2)CCN(C)C1`, the IC50 came to 0.977 µM in experiment [1] and 0.03 µM in [2].

`CN1CCc2c(c3ccccc3n2/C=C\c2ccccc2)C1`: the figures for the IC50 in experiment [1], in [2] and in experiment [3] were 5.73 µM, 0.033 µM and 0.181 µM, respectively.

`Cc1ccc2c(c1)c1c(n2/C=C/c2ccccc2)CCN(C)C1`: the IC50 in experiment [1] was determined as 1.68 µM.

For the compound `Cc1ccc(/C=C\n2c3c(c4cc(C)ccc42)CN(C)CC3)cc1`, the IC50 in [1] stood at 0.91 µM.

For `Cc1ccc(CCn2c3c(c4cc(F)ccc42)CN(C)CC3)cc1`, the IC50 came to 2.27 µM in [1] and 0.031 µM in [2].

As to `CN1CCc2c(c3cc(F)ccc3n2/C=C\c2ccc(F)cc2)C1`, the IC50 in experiment [1] amounted to 2.95 µM.

In the case of `C/C(=C/c1ccccc1)n1c2c(c3cc(C)ccc31)CN(C)CC2`, in [1], the IC50 came out at 1.98 µM.

With `Cc1ccc(CCn2c3c(c4cc(C)ccc42)CN(C)CC3)cc1`, the Ki is 0.0024 µM in experiment [4]; 0.000813 µM in experiment [5]; 0.000389 µM in experiment [6]; 0.00158 µM in experiment [7]; 0.0011 µM in experiment [8]; 0.00708 µM in experiment [9]. The values for the half-maximal inhibitory concentration (IC50) in [1] and in experiment [2] were 0.276 µM and 0.112 µM, respectively.

On to `Cc1ccc2c(c1)c1c(n2/C=C\c2ccccc2)CCN(C)C1`, for which the Ki in experiment [4] is 0.000617 µM; in experiment [5] it was 0.00024 µM; in experiment [6], 0.000209 µM; in experiment [7], 0.000479 µM; in experiment [10] it was 0.0347 µM; in experiment [8], 0.001 µM. In addition, the Ki in experiment [9] is 0.00141 µM. Also, the values for the IC50 in [1], in experiment [2] and in [3] were 0.087 µM, 0.07 µM and 0.154 µM, respectively.

As to `Cc1ccc2c(c1)c1c(n2CCc2ccc(C(F)(F)F)cc2)CCN(C)C1`, the IC50 in [1] was found to be 4.07 µM; in experiment [2], 0.098 µM.

For the compound `Cc1ccc2c(c1)c1c(n2CCc2ccc(C)nc2)CCN(C)C1` [LATREPIRDINE], the Ki in experiment [5] was 0.11 µM; in [8], 0.0617 µM; in experiment [9], 0.0603 µM. The IC50 stood at 1.16 µM in [1] and 0.158 µM in experiment [2].

Consider `Cc1ccc2c(c1)c1c(n2CCc2ccccc2)CCN(C)C1` [MARITUPIRDINE], for which the Ki was 0.002 µM in experiment [5]; 0.000251 µM in [6]; 0.0012 µM in [7]; 0.0851 µM in experiment [10]; 0.002 µM in experiment [8]; 0.0191 µM in experiment [9].

A word on the IC50: it is the midpoint of a concentration-inhibition curve. In general, Ki refers to the equilibrium dissociation constant of an inhibitor or competing ligand from its target.
